Assay results as given in ChEMBL document CHEMBL1255243, “Resistance of Porphyromonas gingivalis ATCC 33277 to direct killing by antimicrobial peptides is protease independent” (2008).
Calls of active or inactive are those of the source. The rule behind the calls is not given here.

Experiments:
Porphyromonas gingivalis [1] = assay: Antibacterial activity against protease deficient Porphyromonas gingivalis KDP136; assay type: functional
Escherichia coli [2] = assay: Antibacterial activity against Escherichia coli ATCC 25922 assessed as growth inhibition at 100 ug/ml following preincubation of compound with supernatant of Porphyromonas gingivalis ATCC 33277; assay type: functional, organism-based
Procedure, shortened: (§1)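 Peptide preincubated with filter-sterilized stationary-phase culture supernatant (20% final) for set times, then 10 µl added to 190 µl E. coli overnight culture (diluted 1:5,000 in BHI, sonicated 1 min); peptide 100 μg/ml final on cells; aerobic growth; OD650 read; % inhibition relative to no-peptide (0%) and medium-preincubated peptide (100%); three independent experiments in triplicate, mean ± SD.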

Streptococcus mutans [3] = assay: Antibacterial activity against Streptococcus mutans ATCC 27351 assessed as growth inhibition at 100 ug/ml following preincubation of compound with supernatant of Porphyromonas gingivalis ATCC 33277; assay type: functional, organism-based
Procedure, shortened: (§2)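 Peptide at 100 μg/ml incubated with filter-sterilized stationary-phase culture supernatant (20% final) for set times; 10 µl added to 190 µl S. mutans overnight culture diluted 1:10 in BHI and sonicated 1 min; grown at 37°C, 5% CO2; OD650 read; % inhibition relative to no-peptide (0%) and medium-preincubated peptide (100%); three experiments in triplicate, mean ± SD.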

Streptococcus mutans [4] = assay: Antibacterial activity against Streptococcus mutans ATCC 27351 assessed as growth inhibition at 100 ug/ml following preincubation of compound with supernatant of Aggregatibacter actinomycetemcommitans ATCC 29523; assay type: functional, organism-based; procedure, shortened: as §2
Escherichia coli [5] = assay: Antibacterial activity against Escherichia coli ATCC 25922 assessed as growth inhibition at 100 ug/ml following preincubation of compound with supernatant of Aggregatibacter actinomycetemcommitans ATCC 29523; assay type: functional, organism-based; procedure, shortened: as §1
Porphyromonas gingivalis [6] = assay: Antibacterial activity against Porphyromonas gingivalis ATCC 33277; assay type: functional, organism-based
Procedure, shortened: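 Increasing amounts of peptide were added to a growing anaerobic P. gingivalis culture. Percent growth inhibition was calculated relative to untreated cells (0%). Means ± SD of three independent experiments.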

Streptococcus mutans [7] = assay: Antibacterial activity against Streptococcus mutans ATCC 27351 assessed as growth inhibition at 5 ug/ml following preincubation of compound with supernatant of Porphyromonas gingivalis ATCC 33277; assay type: functional, organism-based
Procedure, shortened: (§3)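 Stationary-phase P. gingivalis or A. actinomycetemcomitans cultures were spun 10 min at 10,000 × g and the supernatant filter-sterilised (0.2 μm). Peptide was preincubated with 20% (final) filtrate for varying times. It was then added to S. mutans (overnight culture diluted 1:10 in BHI, bath-sonicated 1 min), grown at 37°C in 5% CO2, and read at OD650. % inhibition: no-peptide = 0%, fresh-medium-preincubated peptide = 100%. Mean ± SD, three independent experiments.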

Streptococcus mutans [8] = assay: Antibacterial activity against Streptococcus mutans ATCC 27351 assessed as growth inhibition at 5 ug/ml following preincubation of compound with supernatant of Aggregatibacter actinomycetemcommitans ATCC 29523; assay type: functional, organism-based; procedure, shortened: as §3
Porphyromonas gingivalis [9] = assay: Binding affinity to membranes of Porphyromonas gingivalis KDP136 using Alexa Fluor-labeled compound at 0.8 mg/ml by fluorimetric assay
Streptococcus mutans [10] = assay: Antibacterial activity against Streptococcus mutans assessed as growth inhibition at 5 ug/ml following preincubation of compound with supernatant of Porphyromonas gingivalis ATCC 33277
Streptococcus mutans [11] = assay: Antibacterial activity against Streptococcus mutans assessed as growth inhibition at 5 ug/ml following preincubation of compound with supernatant of Aggregatibacter actinomycetemcommitans ATCC 29523
Streptococcus mutans [12] = assay: Antibacterial activity against Streptococcus mutans ATCC 27351 assessed as growth inhibition at 40 ug/ml following preincubation of compound with supernatant of Porphyromonas gingivalis ATCC 33277; assay type: functional, organism-based; procedure, shortened: as §3
Streptococcus mutans [13] = assay: Antibacterial activity against Streptococcus mutans ATCC 27351 assessed as growth inhibition at 40 ug/ml following preincubation of compound with supernatant of Aggregatibacter actinomycetemcommitans ATCC 29523; assay type: functional, organism-based; procedure, shortened: as §3
Streptococcus mutans [14] = assay: Antibacterial activity against Streptococcus mutans assessed as growth inhibition at 40 ug/ml following preincubation of compound with supernatant of Porphyromonas gingivalis ATCC 33277
Streptococcus mutans [15] = assay: Antibacterial activity against Streptococcus mutans assessed as growth inhibition at 40 ug/ml following preincubation of compound with supernatant of Aggregatibacter actinomycetemcommitans ATCC 29523

## CC[C@H](C)[C@H](NC(=O)[C@H](CCCCN)NC(=O)[C@H](CCC(=O)O)NC(=O)[C@H](CCCCN)NC(=O)[C@H](CO)NC(=O)[C@H](CCCCN)NC(=O)[C@H](CCCNC(=N)N)NC(=O)[C@H](Cc1ccccc1)NC(=O)[C@H](Cc1ccccc1)NC(=O)[C@H](CC(=O)O)NC(=O)CNC(=O)[C@H](CC(C)C)NC(=O)[C@@H](N)CC(C)C)C(=O)NCC(=O)N[C@@H](CCCCN)C(=O)N[C@@H](CCC(=O)O)C(=O)N[C@@H](Cc1ccccc1)C(=O)N[C@@H](CCCCN)C(=O)N[C@@H](CCCNC(=N)N)C(=O)N[C@H](C(=O)N[C@H](C(=O)N[C@@H](CCC(N)=O)C(=O)N[C@@H](CCCNC(=N)N)C(=O)N[C@H](C(=O)N[C@@H](CCCCN)C(=O)N[C@@H](CC(=O)O)C(=O)N[C@@H](Cc1ccccc1)C(=O)N[C@@H](CC(C)C)C(=O)N[C@@H](CCCNC(=N)N)C(=O)N[C@@H](CC(N)=O)C(=O)N[C@@H](CC(C)C)C(=O)N[C@H](C(=O)N1CCC[C@H]1C(=O)N[C@@H](CCCNC(=N)N)C(=O)N[C@H](C(=O)N[C@@H](CCC(=O)O)C(=O)N[C@@H](CO)C(=O)O)[C@@H](C)O)C(C)C)[C@@H](C)CC)C(C)C)[C@@H](C)CC [CATHELICIDIN]
Porphyromonas gingivalis [1]
  MIC: > 200 µg/mL
Escherichia coli [2]
  Activity: inactive
Streptococcus mutans [3]
  Activity: inactive
Streptococcus mutans [4]
  Activity: Active
Escherichia coli [5]
  Activity: Active

## H-ALWKTLLKKVLKAAA-NH2
Porphyromonas gingivalis [6]
  Activity: inactive
Streptococcus mutans [7]
  Activity: inactive
Streptococcus mutans [8]
  Activity: Active
Porphyromonas gingivalis [9]
  Activity: inactive
Streptococcus mutans [10]
  Activity: inactive
Streptococcus mutans [11]
  Activity: Active

## H-KRLFKKLLFSLRKY-NH2
Streptococcus mutans [12]
  Activity: inactive
Streptococcus mutans [13]
  Activity: Active
Streptococcus mutans [14]
  Activity: inactive
Streptococcus mutans [15]
  Activity: Active
